Lipid droplet: inhibitors of hepatocyte lipid droplet formation, primary screen, imaging, high-throughput imaging, BODIPY stain | AML12 mouse hepatocytes, oleate lipid droplets | inhibition, % at 6.5 µM | hit rate 0.4% among 240,000 | AID 1656, 2009;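 active = lipid droplet intensity inhibited by at least 50%, with more than 500 cells counted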
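Technique: fluorescence imaging, 20x objective, two fields per well / Assay system: AML12 hepatocytes (mouse) / Measure: % inhibition of lipid droplet signal / Doses: 6.5 µM single-point dosing / Incubation: overnight exposure / Reagent: 100 µM oleic acid challenge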
MPTP inh: mitochondrial permeability transition pore inhibitors, primary screen, biochemical, isolated mouse mitochondria, absorbance; Ca2+ swelling absorbance, 30 min; hit rate 1.4% among 360,000; inhibition, % at 10 µM; AID 602449, 2012;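 active = inhibition of 50% or more, scaled per plate between neutral and stimulator controls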;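 note: 0% = DMSO wells given calcium and 100% = 1 mM EGTA wells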
T cruzi repl: inhibitors of intracellular T. cruzi growth, primary screen, luminescence, NIH3T3 host cells; T. cruzi beta-gal in NIH3T3, 90 h; inhibition, % (test concentration not listed); hit rate 1.4% among 300,000; AID 1885, 2009;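 active = mean inhibition across valid replicates above about 55%, limit read from the data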;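 note: signal also drops with host cell toxicity which is not excluded here; 0% = plate median of DMSO wells and 100% = zero luminescence signal; higher percent means less beta-gal luminescence so fewer parasites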
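System – NIH/3T3 host cells with β-galactosidase reporter T. cruzi · Doses – single 50 nL compound addition per well in DMSO · Reagent – 5000 T. cruzi trypomastigotes/well · Medium – Low-serum DMEM with 2% FBS · Timing – ≥90 h infection period, 3 h prior cell attachment · Evaluation – parasite load inhibition, % · Technique – GalScreen luminescence, 60 min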
Redox H2O2 prof: compounds producing H2O2 with reducing agent – biochemical, NIH compound library profiling, artefact control for MLSCN library redox annotation, primary screen; DTT-dependent redox cycling H2O2, phenol red/HRP absorbance; 100% = 100 µM peroxide control, 0% = buffer; activation, % at 10 µM; hit rate 0.03% among 200,000;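 active = activation of at least 50% relative to the plate's high and low controls in the primary single-dose screen; inactive = activation below 50%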;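 note: compound incubated with DTT at 0.8 mM final as the reducing agent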
L major viab: Leishmania major promastigote growth inhibition, primary screen | Leishmania major promastigotes, resazurin fluorescence viability | hit rate 9% among 200,000 | inhibition, % at 10 µM | AID 1063, 2008; in the data active = inhibition above about 50%;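 note: promastigotes grown with compound for 44 hours at 28 °C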
* hit, by the source's call; u = inconclusive; x = no result shown; ! = a repeat was not active. The sample as a whole holds a higher share of hits than the screen did.

SMILES	Lipid droplet	MPTP inh	T cruzi repl	Redox H2O2 prof	L major viab
O=C(Nc1ccccc1F)c1ccc([N+](=O)[O-])s1	4	-1	65*	-1	100*
CCc1ccc(C2=NN(S(C)(=O)=O)C(c3cccs3)C2)cc1 (configuration not stated)	6	3	u	1	67*
OCCN1CCN(c2cc(-c3ccc4ccccc4c3)nc3ccnn23)CC1	x	0	x	x	x
O=C(N/N=C/c1ccccc1OCc1ccccc1)c1cccnc1	-10	2	-11	-1	75*
O=C(c1ccc(Cl)c(S(=O)(=O)N2CCOCC2)c1)N1CCCCCC1	-22	-1	-1	x	x
Cc1ccc(S(=O)(=O)N[C@@H](C)C(=O)OCC(=O)N2c3ccccc3NC(=O)C2(C)C)cc1	x	1	x	x	x
COc1cccc(CN(C(=O)c2cccs2)C2CCS(=O)(=O)C2)c1 (configuration not stated)	-6	0	-16	x	x
CCOC(=O)C1(Cc2ccccc2C(F)(F)F)CCN(C(C)CCn2cccn2)CC1 (configuration not stated)	-7	-2	68*	0	49
O=c1cnn(-c2ccccc2)c(-c2ccccc2)c1	x	-1	-5	0	82*
CCn1c2ccccc2c2cc(CN3CCN(Cc4cc(OC)ccc4O)CC3)ccc21	-14	-1	72*	0	34
O=C(c1ccco1)N1CCN(Cc2cc(=O)c(OCc3ccccc3F)co2)CC1	x	-2	-7	x	x
CCn1c(=O)c(C(=O)CN(C)Cc2cccc(OC)c2OC)c(N)n(Cc2ccccc2)c1=O	-13	-3	20	1	4
CN1CCC(N(C)S(=O)(=O)c2ccc(NC(=O)COc3ccc(F)cc3)cc2)CC1	x	-1	58*	x	x
COc1ccc2[nH]c3c(NCc4ccco4)ncnc3c2c1	x	x	5	3	51*
NC(=O)C1CCCN(C(=O)CN2C(=O)NC(c3ccccc3)(c3ccccc3)C2=O)C1 (configuration not stated)	x	-1	x	x	x
COc1ccc(C(=O)N2CCOCC2)cc1S(=O)(=O)N1CCCc2ccccc21	24	0	12	0	0
O=C(COc1ccccc1)NC(=S)Nc1ccc2c(c1)Cc1ccccc1-2	16	1	61*	0	-1
CCc1cc(=O)n2c([nH]c3ccccc32)c1C#N	10	-1	-11	-1	7
Cc1cc(NC(=O)Nc2cccc([N+](=O)[O-])c2)no1	6	16	-2	0	5
COc1ccc(COc2cc(-c3cccc(OC)c3)nc3ccc(NC(=O)c4ccccc4)cc23)cc1	-4	-2	29	2	68*
O=C(NC1CCSc2ccccc21)c1ccc(F)c(S(=O)(=O)N2CCOCC2)c1 (configuration not stated)	1	1	6	x	x
CCNC(=O)C1(C)CCCN(C(=O)/C=C/c2ccccc2)C1 (configuration not stated)	x	-2	x	x	x
CCCC1=Nc2cc(C(=O)N3CCC(C(=O)OCC)CC3)ccc2Sc2ccccc21	-21	-2	24	x	x
O=c1cc(C(Cl)(Cl)Cl)oc2c1ccc1ccccc12	-67	-1	69*	1	98*
Cc1cc(NC(=O)Nc2ccccc2[N+](=O)[O-])n(C)n1	x	1	-9	x	x
SMILES	Lipid droplet	MPTP inh	T cruzi repl	Redox H2O2 prof	L major viab
COc1ccccc1N1C(C)=CC(=C(C#N)c2nc3ccccc3s2)C=C1C	-6	0	u	1	52*
COc1ccc(-c2cn(-c3ccccc3)c3[n+]2CCS3)cc1	-24	-4	58*!	0	85*!
Cc1cccc(N2CCN(C(=O)c3ccc(NS(=O)(=O)c4c(C)noc4C)cc3)CC2)c1C	7	1	29	0	97*
CCOC(=O)c1ccc(NC(=O)COc2ccccc2CNCCO)cc1	5	0	x	0	18
COc1ccc(S(=O)(=O)N2CCN(CCCOc3ccc(F)cc3)CC2)cc1OC	-29	0	6	x	x
COc1cccc(C2=NCCc3cc4c(cc32)OCO4)c1OC	8	0	8	0	-10
Cc1cc(OCCCCNC(C)C)cc(C(C)C)c1	17	3	19	-1	97*
COc1cccc(CN2CCCC(C(=O)Nc3ccc(-c4cscn4)cc3)C2)c1 (configuration not stated)	-46	0	8	x	x
O=S(=O)(c1ccc(Br)cc1)N1CCCN(Cc2ccccc2F)CC1	-32	0	10	1	50*
c1ccc(C(c2ccccc2)c2noc(CN3CCN(C4CCCC4)CC3)n2)cc1	-25	2	43	-1	84*
Cn1c(=O)c(C(=O)COC(=O)c2cc(-c3ccco3)nc3ccccc23)c(N)n(CC2CC2)c1=O	16	x	17	1	62*
CCN(CC)CCNC(=S)Nc1ccc2nc(N3CCCC3)cc(C)c2c1	1	-1	54	-1	86*
CCc1nnc(NC(=O)c2ccc(Cl)c(S(=O)(=O)N3CCc4ccccc4C3)c2)s1	0	38	0	0	52*
O=C(NN1C(=O)C2C(c3ccccc3)C=CC(c3ccccc3)C2C1=O)c1cccc(Br)c1 (configuration not stated)	2	6	11	0	15
O=S1(=O)N[C@H](Cc2ccccc2)COc2cccc(N3CCC[C@@H]3CO)c21	x	-1	x	x	x
Cn1c(SCCN2CCCC2)nnc1C1CCN(S(=O)(=O)c2cccc(F)c2)CC1	3	2	33	x	x
CC(C)C(OC(=O)c1oc2ccccc2c1CSC1CCCCC1)C(=O)NC(N)=O (configuration not stated)	-1	x	12	0	-14
O=C(Cn1nc(-c2ccccc2)ccc1=O)Nc1ccc(N2CCN(C(=O)c3cccs3)CC2)cc1	43	-1	11	0	2
C/C(=N\NC(=O)c1cc(Br)ccc1O)c1ccccn1	-4	0	-9	x	x
Cc1cc2nc(SCC(=O)N(C)C)c3c(c2cc1C)CCCC3	x	0	36	-3	93*
CCOc1ccc(CN2CCN(Cc3cccn3-c3cccnc3)CC2CCO)cc1 (configuration not stated)	-1	2	60*	-1	2
CCN(CC)CCNC(=O)C(=O)NCC1OCCN1C(=O)c1ccc2c(c1)OCO2 (configuration not stated)	18	x	-25	0	54*
COC(=O)CC/C(O)=C1\C(=O)CC(C)(C)CC1=NCCc1nc2ccccc2[nH]1	2	0	-3	0	6
O=C(CCCCCNC(=O)N1CCn2c1nc1ccccc12)NCc1ccccc1Cl	-10	0	10	x	x
CCO[C@H]1OC(C(=O)NCc2ccccc2)=C[C@@H](c2cn(C(C)=O)c3ccccc23)[C@@H]1CCCO	10	2	10	0	82*
COc1ccccc1NC(=O)c1ccccc1NS(=O)(=O)c1cccs1	-11	13	-16	-2	-4
CN(CCCCCCCCC(=O)/C=N/O)Cc1ccccc1	6	1	44	0	87*
